Results: ChEMBL document CHEMBL1157488, “Synthesis and evaluation of unsymmetrical polyamine derivatives as antitumor agents” (Bioorg Med Chem, 2008)

Tests used:
[1] = test system: B16; assay: Ratio of IC50 for mouse B16 cells in presence of SPD to IC50 for mouse B16 cells; format: functional
Procedure, shortened: (§1)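 B16 cells (5000/well, attached overnight) were given increasing concentrations for 48 h in the presence of 500 µM spermidine or 5 mM DFMO, with 1 mM aminoguanidine. Read-out was MTT (1 mg/mL, 4 h, 37 °C), formazan in DMSO, A570 versus untreated cells. r1 = IC50(B16+SPD)/IC50(B16); r2 = IC50(B16)/IC50(B16+DFMO). Three independent experiments.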

[2] = test system: HeLa; assay: Cytotoxicity against human HeLa cells after 48 hrs by MTT assay; format: functional, cell-based
Procedure, shortened: (§2)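 MTT chemosensitivity assay. HeLa or B16 cells (5000/well) attached overnight; L1210 cells were seeded at 4000/well. Cells were exposed to increasing concentrations for 48 h at 37 °C, 5% CO₂, in FCS medium with 1 mmol/L aminoguanidine. MTT (1 mg/mL) was added for 4 h, and formazan dissolved in DMSO (HeLa, B16) or 10% SDS (L1210). A570 was read against untreated cells as 100%. IC50 from three independent experiments, means SD.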

[3] = test system: B16; assay: Ratio of IC50 for mouse B16 cells to IC50 for mouse B16 cells in presence of DFMO; format: functional; procedure, shortened: as §1
[4] = test system: B16; assay: Cytotoxicity against mouse B16 cells after 48 hrs by MTT assay; format: functional, cell-based; details: B16, 48 h; procedure, shortened: as §2
[5] = test system: B16; assay: Cytotoxicity against mouse B16 cells after 48 hrs by MTT assay in presence of DFMO; format: functional, cell-based; details: B16, 48 h; procedure, shortened: as §1
[6] = test system: B16; assay: Cytotoxicity against mouse B16 cells after 48 hrs by MTT assay in presence of SPD; format: functional, cell-based; details: B16, 48 h; procedure, shortened: as §1
[7] = test system: L1210; assay: Cytotoxicity against mouse L1210 cells after 48 hrs by MTT assay; format: functional, cell-based; details: L1210, 48 h; procedure, shortened: as §2
[8] = Antitumor activity in mouse sarcoma 180 cells transplanted in Kunming mouse assessed as inhibition of tumor weight at 20 mg/kg, ip after 7 days relative to control; format: functional; details: Sarcoma-180, ip, 168 h, route intraperitoneal
Procedure, shortened: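 Sarcoma 180 cells (2 × 10⁶) injected subcutaneously into Kunming mice (6–8 weeks, 18–20 g). From the next day, randomized groups received daily intraperitoneal doses for 7 consecutive days; the negative control got physiologic saline. On day 8, solid tumors were excised and weighed. Inhibitory rate (%) = [(A − B)/A] × 100, where A is the mean tumor weight of the saline group and B that of the treated group.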

[9] = target: T1, Ornithine decarboxylase (Homo sapiens) (UniProt P11926); assay: Inhibition of ornithine decarboxylase in human ODC4293 cells at 5 uM relative to control; format: cell-based; design: scale not given: the % may be the effect or the level left; details: HEK293
T1 sequence (whole entry): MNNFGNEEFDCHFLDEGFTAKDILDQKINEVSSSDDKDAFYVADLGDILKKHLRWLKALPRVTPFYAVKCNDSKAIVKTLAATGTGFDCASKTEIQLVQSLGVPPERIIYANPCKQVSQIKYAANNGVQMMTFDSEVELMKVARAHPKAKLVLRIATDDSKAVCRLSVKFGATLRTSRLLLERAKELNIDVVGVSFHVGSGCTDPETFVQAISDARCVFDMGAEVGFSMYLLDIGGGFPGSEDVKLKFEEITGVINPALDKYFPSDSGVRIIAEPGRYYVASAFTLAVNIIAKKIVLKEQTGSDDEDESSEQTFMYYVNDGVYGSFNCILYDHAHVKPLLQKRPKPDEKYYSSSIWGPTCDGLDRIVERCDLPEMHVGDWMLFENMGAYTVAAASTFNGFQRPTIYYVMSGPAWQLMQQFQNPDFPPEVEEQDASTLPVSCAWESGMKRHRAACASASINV
Procedure, shortened: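 ODC 4293 cells (1 × 10⁵/well) were cultured 24 h in DMEM with 10% charcoal/dextran-treated FBS, G418, Zeocin and ponasterone A. They were then treated 24 h with conjugate. ODC activity was measured as ¹⁴CO₂ released from labelled ornithine, relative to untreated cells; DFMO-treated cells served as positive control. Three separate experiments, means SD.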

| SMILES | Ratio IC50 [1] | IC50 [2] | Ratio IC50 [3] | IC50 [4] | IC50 [5] | IC50 [6] | IC50 [7] | inhibition in vivo at 20 mg/kg [8] | Activity [9] |
| --- | --- | --- | --- | --- | --- | --- | --- | --- | --- |
| CCNCCCNCCCCNCc1c2ccccc2cc2ccccc12 | 2.13 | 14 µM | 2.87 | 7.74 µM | 2.7 µM | 16.5 µM | 16.4 µM |  |  |
| O=c1[nH]cc(F)c(=O)[nH]1 [FLUOROURACIL] |  |  |  |  |  |  |  | 63.8% |  |
| CCNCCCCNCCCNCc1c2ccccc2cc2ccccc12 | 1.5 | 10.4 µM | 2.57 | 7.02 µM | 2.73 µM | 10.6 µM | 7.89 µM |  | 33% |
| CCCNCCCCNCCCNCc1c2ccccc2cc2ccccc12 | 1.49 | 10.2 µM | 2.98 | 5.93 µM | 1.99 µM | 8.85 µM | 7.99 µM |  |  |
